Test results published in ChEMBL document CHEMBL2331191, “Design and synthesis of novel 1,2,3-triazole-dithiocarbamate hybrids as potential anticancer agents” (Eur J Med Chem, 2013).
pIC50: −log10 of the molar value.

Tests used:
Format in all cases: functional, cell-based
[1] = Cytotoxicity against human EC109 cells assessed as growth inhibition after 72 hrs by MTT assay; settings: ECa-109, 72 h
How it was run: (§1)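 Exponentially growing cells were seeded at 5×10^3 per well and held 24 h at 37 °C. Medium was then replaced with fresh medium containing a range of concentrations, and cells were exposed for 72 h. MTT (5 mg/mL) was added for 4 h at 37 °C, formazan was dissolved in DMSO and A570 was read. Triplicate wells per concentration, three experiments. IC50 was taken from dose–response curves of inhibition ratio.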

PC-3 = test: Cytotoxicity against human PC3 cells assessed as growth inhibition after 72 hrs by MTT assay; settings: PC-3, 72 h; how it was run: as §1
MCF7 = test: Cytotoxicity against human MCF7 cells assessed as growth inhibition after 72 hrs by MTT assay; settings: MCF7, 72 h; how it was run: as §1
MGC-803 = test: Cytotoxicity against human MGC803 cells assessed as growth inhibition after 72 hrs by MTT assay; settings: MGC-803, 72 h; how it was run: as §1

## CC(C)(C)OC(=O)N1CCN(C(=S)SCc2cn(Cc3ccccc3F)nn2)CC1
[1]
  pIC50: 5.61
PC-3
  pIC50: 4.94
MCF7
  pIC50: 5.25

## O=C(OCc1ccccc1)N1CCN(C(=S)SCc2cn(Cc3ccc(Cl)cc3)nn2)CC1
[1]
  pIC50: < 3.89
PC-3
  pIC50: < 3.89
MCF7
  pIC50: 4.56
MGC-803
  pIC50: 4.50

## Cc1ccc(Cn2cc(CSC(=S)N3CCN(C(=O)OC(C)(C)C)CC3)nn2)cc1
[1]
  pIC50: 4.32
PC-3
  pIC50: 4.76
MCF7
  pIC50: 4.71
MGC-803
  pIC50: 5.46

## CC(C)(C)OC(=O)N1CCN(C(=S)SCc2cn(Cc3ccc(F)cc3)nn2)CC1
[1]
  pIC50: 4.23
PC-3
  pIC50: < 3.89
MCF7
  pIC50: 5.48
MGC-803
  pIC50: 5.71

## COc1ccc(-n2cc(CSC(=S)N3CCN(C(=O)OC(C)(C)C)CC3)nn2)cc1
[1]
  pIC50: < 3.89
PC-3
  pIC50: < 3.89
MCF7
  pIC50: 4.03
MGC-803
  pIC50: 4.06

## Cc1ccc(Cn2cc(CSC(=S)N3CCN(C(=O)OCc4ccccc4)CC3)nn2)cc1
[1]
  pIC50: 4.49
PC-3
  pIC50: < 3.89
MCF7
  pIC50: 4.42
MGC-803
  pIC50: 5.03

## CC(C)(C)OC(=O)N1CCN(C(=S)SCc2cn(Cc3cc(=O)oc4cc(O)ccc34)nn2)CC1
[1]
  pIC50: < 3.89
PC-3
  pIC50: 4.43
MCF7
  pIC50: 4.98
MGC-803
  pIC50: 5.30

## COc1ccc(Cn2cc(CSC(=S)N3CCN(C(=O)OC(C)(C)C)CC3)nn2)cc1
[1]
  pIC50: 4.43
PC-3
  pIC50: < 3.89
MCF7
  pIC50: 5.30
MGC-803
  pIC50: 4.64

## COc1ccc(Cn2cc(CSC(=S)N3CCNCC3)nn2)cc1
[1]
  pIC50: < 3.89
PC-3
  pIC50: < 3.89

## CC(C)(C)OC(=O)N1CCN(C(=S)SCc2cn(Cc3ccc(Cl)cc3)nn2)CC1
[1]
  pIC50: < 3.89
PC-3
  pIC50: < 3.89
MCF7
  pIC50: 5.53
MGC-803
  pIC50: 5.01

## S=C(SCc1cn(Cc2ccc(Cl)cc2)nn1)N1CCNCC1
[1]
  pIC50: < 3.89
PC-3
  pIC50: < 3.89

## Fc1ccc(Cn2cc(CSC(=S)N3CCNCC3)nn2)cc1
[1]
  pIC50: < 3.89
PC-3
  pIC50: < 3.89
MCF7
  pIC50: 4.30
MGC-803
  pIC50: 4.49

## CC(C)(C)OC(=O)N1CCN(C(=S)SCc2cn(Cc3ccc(Cl)c(Cl)c3)nn2)CC1
[1]
  pIC50: < 3.89
PC-3
  pIC50: < 3.89
MCF7
  pIC50: 4.72
MGC-803
  pIC50: 4.47

## O=C(OCc1ccccc1)N1CCN(C(=S)SCc2cn(Cc3ccc(Cl)c(Cl)c3)nn2)CC1
[1]
  pIC50: 4.53
PC-3
  pIC50: < 3.89
MCF7
  pIC50: 4.97
MGC-803
  pIC50: 5.15

## CC(C)(C)OC(=O)N1CCN(C(=S)SCc2cn(CCOc3ccc4ccc(=O)oc4c3)nn2)CC1
[1]
  pIC50: < 3.89
PC-3
  pIC50: < 3.89
MCF7
  pIC50: 4.10
MGC-803
  pIC50: 4.17

## Cc1cc(=O)oc2cc(OCCn3cc(CSC(=S)N4CCN(C(=O)OC(C)(C)C)CC4)nn3)ccc12
[1]
  pIC50: < 3.89
PC-3
  pIC50: < 3.89
MCF7
  pIC50: 4.04
MGC-803
  pIC50: 4.11

## Cc1ccc(-n2cc(CSC(=S)N3CCN(C(=O)OC(C)(C)C)CC3)nn2)cc1
[1]
  pIC50: 3.94
PC-3
  pIC50: < 3.89
MCF7
  pIC50: 4.13
MGC-803
  pIC50: 4.32

## CC(C)(C)OC(=O)N1CCN(C(=S)SCc2cn(-c3ccccc3F)nn2)CC1
[1]
  pIC50: < 3.89
PC-3
  pIC50: < 3.89
MCF7
  pIC50: 4.05
MGC-803
  pIC50: 3.92

## COc1cc(Cn2cc(CSC(=S)N3CCN(C(=O)OCc4ccccc4)CC3)nn2)cc(OC)c1OC
[1]
  pIC50: < 3.89
PC-3
  pIC50: < 3.89
MCF7
  pIC50: < 3.89
MGC-803
  pIC50: 4.96

## COc1cc(Cn2cc(CSC(=S)N3CCNCC3)nn2)cc(OC)c1OC
[1]
  pIC50: < 3.89
PC-3
  pIC50: < 3.89

## CC(C)(C)OC(=O)N1CCN(C(=S)SCc2cn(-c3cccc(C(F)(F)F)c3)nn2)CC1
[1]
  pIC50: 4.16
PC-3
  pIC50: < 3.89
MCF7
  pIC50: 4.09
MGC-803
  pIC50: 4.17

## Cc1ccc(Cn2cc(CSC(=S)N3CCNCC3)nn2)cc1
[1]
  pIC50: < 3.89
PC-3
  pIC50: 4.70
MCF7
  pIC50: 4.27
MGC-803
  pIC50: 4.19

## S=C(SCc1cn(Cc2ccccc2Cl)nn1)N1CCNCC1
[1]
  pIC50: < 3.89
MCF7
  pIC50: 4.41
MGC-803
  pIC50: 4.34

## O=C(OCc1ccccc1)N1CCN(C(=S)SCc2cn(Cc3ccccc3Cl)nn2)CC1
[1]
  pIC50: 4.25
PC-3
  pIC50: < 3.89
MCF7
  pIC50: 4.67
MGC-803
  pIC50: 4.81

## S=C(SCc1cn(Cc2ccc(Cl)c(Cl)c2)nn1)N1CCNCC1
[1]
  pIC50: < 3.89

## Fc1ccccc1Cn1cc(CSC(=S)N2CCNCC2)nn1
[1]
  pIC50: < 3.89
PC-3
  pIC50: 4.25
MCF7
  pIC50: 4.48
MGC-803
  pIC50: 4.71

## COc1cc(Cn2cc(CSC(=S)N3CCN(C(=O)OC(C)(C)C)CC3)nn2)cc(OC)c1OC
[1]
  pIC50: 4.35
PC-3
  pIC50: < 3.89
MCF7
  pIC50: 4.64
MGC-803
  pIC50: 4.56

## O=c1[nH]cc(F)c(=O)[nH]1 [FLUOROURACIL]
[1]
  pIC50: 5.48
PC-3
  pIC50: 4.57
MGC-803
  pIC50: 5.15

## COc1ccc(Cn2cc(CSC(=S)N3CCN(C(=O)OCc4ccccc4)CC3)nn2)cc1
[1]
  pIC50: 4.23
PC-3
  pIC50: < 3.89
MCF7
  pIC50: 4.52
MGC-803
  pIC50: 4.62

## O=C(OCc1ccccc1)N1CCN(C(=S)SCc2cn(Cc3ccccc3F)nn2)CC1
[1]
  pIC50: 4.57
PC-3
  pIC50: 4.17
MCF7
  pIC50: 5.10
MGC-803
  pIC50: 5.30

## O=C(OCc1ccccc1)N1CCN(C(=S)SCc2cn(Cc3ccc(F)cc3)nn2)CC1
[1]
  pIC50: 4.49
PC-3
  pIC50: < 3.89
MCF7
  pIC50: 4.99
MGC-803
  pIC50: 4.75
